Screens deposited in PubChem by Broad Institute.
Only some compounds are listed: those with a hit (about 2.4% of all), similar ones and a draw of the others.
ARNT TACC3 PPI: disruptors of ARNT/TACC3 protein interaction, primary screen, biochemical, AlphaScreen, single concentration | Transforming acidic coiled-coil-containing protein 3 (Homo sapiens), Q9Y6A5 | AlphaScreen His-ARNT PAS-B/GST-TACC3 binding, luminescence; TACC3 fragment carries E629A point mutation | inhibition, % at 9.99 µM | 0.66% of 390,000 active;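 active = mean inhibition of replicates at least 50% and at least half of replicates each reaching 50%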;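 also: 0% = complete ARNT plus TACC3 wells and 100% = ARNT alone without TACC3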
rRNA inh HTS: reduced GFP signal of wild-type E. coli, primary screen, bacterial rRNA inhibitor project, GFP/RFP fluorescence, OD600, single point. E. coli WT GFP vs humanized-ribosome RFP mutants, 24 h; active compounds read low; DMSO median 0, no signal -100. GFP signal change (wild-type ribosome), % (no concentration beside the values). 1.6% of 350,000 active. AID 720706, 2013;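 active = significant combined selectivity score with lowered wild-type GFP, culture density cut under 30%, mutant RFP and density less affected; inactive = any of these conditions unmet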
PGC1a acetyl inh: inhibitors of PGC1a acetylation signal, primary screen, cell-based, U2OS, AlphaScreen, inhibitor mode; AlphaScreen anti-acetyl-lysine; with virally co-expressed GCN5 acetyltransferase; inhibition, % at 15.6 µM; 0.17% of 350,000 active; AID 651687, 2012;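 active = every replicate shows inhibition of at least 40%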;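 also: 0% = neutral control wells and 100% = positive control wells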
S100A4 MyoIIA: inhibitors of S100A4-myosin IIA peptide binding, primary screen, biochemical, fluorescence polarization, TAMRA-MyoIIA peptide; Protein S100-A4 (Homo sapiens), P26447; inhibition, % at 10.7 µM; 0.14% of 360,000 active; AID 652163, 2013;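 active = mean inhibition of at least 70% across replicates, with every replicate also reaching that level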
Target sequence (P26447 whole entry, looked up): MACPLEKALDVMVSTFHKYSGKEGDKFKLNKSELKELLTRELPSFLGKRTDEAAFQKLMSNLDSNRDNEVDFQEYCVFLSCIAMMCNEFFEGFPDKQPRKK
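assay system = human S100A4 monomer with TAMRA-labelled myosin IIA peptide | also added = labelled myosin peptide probe, 5 nM | incubation = 5 min between mix addition and reading | control set = DMSO and TFP controls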
ERAP1 inh: human ERAP1 aminopeptidase inhibitors, primary screen, biochemical, single point, plate reader | recombinant ERAP1, Leu-AMC fluorescence, 60 min | inhibition, % at 10.7 µM | 0.15% of 340,000 active | AID 652197, 2013;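 active = mean replicate inhibition of at least 30%, or all replicates individually reaching that 30% level; inactive = mean below 30% and not every replicate reaching it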;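 also: 0% = neutral control wells and 100% = L-leucinethiol positive control wells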
CASP6 VEID inh: human caspase-6 inhibitors, primary screen, biochemical, VEID-R110 fluorescence, single point, set 2; 0.53% of 350,000 active; inhibition, % at 12.5 µM; purified caspase-6, Z-VEID-R110 cleavage fluorescence;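 active = mean inhibition across replicates at least about 35%, with every replicate also reaching that limit, limit read from the data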;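 also: 0% = median of neutral control wells and 100% = no fluorescence left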
Target sequence (P55212 24-179 limits assumed): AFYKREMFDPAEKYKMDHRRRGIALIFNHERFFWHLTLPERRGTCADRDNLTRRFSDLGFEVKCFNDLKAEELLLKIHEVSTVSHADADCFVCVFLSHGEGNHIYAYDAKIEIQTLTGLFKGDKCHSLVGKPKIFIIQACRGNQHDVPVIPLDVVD
Target sequence (P55212 194-293 limits assumed): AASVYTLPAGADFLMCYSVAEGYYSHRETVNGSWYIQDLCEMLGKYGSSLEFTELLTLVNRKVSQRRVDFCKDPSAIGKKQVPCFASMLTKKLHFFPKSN
Active calls of the source: *; . = no result shown.

SMILES | ARNT TACC3 PPI | rRNA inh HTS | PGC1a acetyl inh | S100A4 MyoIIA | ERAP1 inh | CASP6 VEID inh
O=C([C@H]1[C@H](CO)[C@H]2Cn3c(ccc(-c4cccnc4)c3=O)[C@H]2N1CC1CC1)N1CCCCC1 | -19 | 0 | 1 | 12 | -4 | -4
O=C(C=C=Nc1ccccc1)C(=O)N=C=Cc1ccccc1 | -5 | -31* | -27 | -1 | . | 2
COC(=O)c1ccccc1NC(=O)c1cc(-c2ccco2)on1 | -2 | 14 | 9 | -16 | 2 | 66*
COc1ccc2c3c([nH]c2c1)[C@H](CO)N(S(C)(=O)=O)CC31CCN(CC2CCCCC2)CC1 | . | 3 | . | 30 | 1 | -3
Cc1nc(N)c(CC(Br)CBr)c(Cl)n1 (stereo unspecified) | -2 | -38* | 19 | -1 | -2 | 4
CCC(=O)n1nc(-c2ccccc2)nc1NCc1ccccc1 | 27 | -3 | 9 | -4 | 2 | -1
O=C(Cc1ccccn1)N1CC(=O)N2[C@H](C1)[C@H](c1ccc(C#CC3CCCC3)cc1)[C@@H]2CO | . | 2 | . | -8 | 3 | 2
CCC(=O)NC(=S)Nc1ccc(NC(=O)c2ccccc2[N+](=O)[O-])cc1 | -4 | -22* | -5 | 1 | -2 | 2
N#C[C@@H]1[C@H](c2ccc(C3=CCCCC3)cc2)[C@@H](CO)N1S(=O)(=O)c1cccc(F)c1 | 26 | 2 | -10 | -12 | 2 | 0
COc1ccccc1CN(C)C[C@@H]1OCc2ccccc2-c2c(n(C)c3ccccc23)C(=O)N([C@H](C)CO)C[C@H]1C | . | 1 | . | . | . | .
COc1ccc(CSc2cccc3cccnc23)cc1[N+](=O)[O-] | 45* | -20 | . | -5 | 0 | 5
COCCN(Cc1ccccc1)C(=O)c1cc(-c2ccc(OC)c(OC)c2)nc2ccccc12 | -3 | -31* | . | 2 | -2 | -11
C[C@H]1CN([C@@H](C)CO)C(=O)Cc2cc(NC(=O)Cc3ccccc3)ccc2O[C@@H]1CN(C)Cc1ccc(C(F)(F)F)cc1 | 9 | -1 | -19 | 7 | 3 | 2
C[C@H](NC(=O)[C@@H]1[C@@H](CO)[C@@H]2Cn3c(ccc(C4=CCCCC4)c3=O)[C@H]1N2)c1ccccc1 | 5 | 0 | 0 | 0 | 3 | -1
O=C(NCc1ccco1)N1c2ccccc2Sc2ccccc21 | -1 | -24* | 4 | -1 | 0 | 0
O=C(COC(=O)/C=C/c1ccc(OC(F)F)cc1)NC1CCCCCC1 | 4 | -18* | 3 | 2 | -1 | 0
Cc1ccc(NC(=O)C2CC2c2ccccc2)c([N+](=O)[O-])c1 (stereo unspecified) | 46* | -21 | -8 | -6 | -1 | -1
C[C@@H]1CN([C@H](C)CO)C(=O)c2cc(/C=C/c3ccccc3)cnc2O[C@H]1CN(C)C(=O)CN(C)C | 0 | 5 | 9 | -3 | -2 | 1
COCC(=O)N1CC2(C1)[C@@H](c1ccc(-c3ccc(F)cc3)cc1)[C@H](CO)N2C(=O)C1CC1 | . | 0 | -3 | 3 | 1 | 1
CC(C)NC(=O)Nc1ccc2c(c1)C(=O)N([C@H](C)CO)C[C@@H](C)[C@@H](CN(C)C(=O)CCC(F)(F)F)OCCCC[C@@H](C)O2 | -5 | 0 | 4 | 4 | -2 | 0
Cc1cccc(NC(=S)NC2CCCC2)c1 | -5 | . | . | . | . | .
OCc1ccc(O)c2ncccc12 | 71* | . | . | . | . | .
O=S(=O)(Nc1cc(Sc2ncn[nH]2)c(O)c2ccccc12)c1ccccc1 | . | -52 | 72* | 5 | 56* | 100*
O=C(NN=Cc1ccc(O)cc1O)c1ccccc1NS(=O)(=O)c1cccs1 | 47* | -23 | 9 | 3 | -2 | 1
O=C(CSc1nccc(=O)[nH]1)NCc1ccco1 | 1 | 21 | 6 | 1 | . | 42*
SMILES | ARNT TACC3 PPI | rRNA inh HTS | PGC1a acetyl inh | S100A4 MyoIIA | ERAP1 inh | CASP6 VEID inh
CN1C(=O)c2cc(NC(=O)C3CCCC3)ccc2OC[C@H]2O[C@H](CC(=O)NCC3CC3)CC[C@H]21 | -10 | 1 | -3 | -17 | -2 | 6
CCCC#Cc1ccc([C@@H]2[C@@H](CO)N3C(=O)CN(C(=O)Nc4ccccc4F)C[C@@H]23)cc1 | . | 2 | 1 | -12 | 2 | -2
COCC(C)n1c(SCc2cc(=O)n3cc(C)ccc3n2)nc2ccccc2c1=O (stereo unspecified) | 2 | -27* | 4 | 2 | 1 | .
CCOC(=O)Cc1nn(Cc2ccccc2)c(=O)c2ccccc12 | 0 | -26* | . | -3 | -1 | 2
Cc1ccc(C(=O)O)cc1N1C(=O)c2cccc3c([N+](=O)[O-])ccc(c23)C1=O | 1 | 93 | 0 | 4 | 8 | 42*
Cc1cc(NS(=O)(=O)c2ccc(Nc3nc(-c4sc(N)nc4C)cs3)cc2)no1 | 62* | . | 1 | . | . | .
O=[N+]([O-])c1ccc(Oc2cccc(F)c2)c2ccncc12 | -2 | . | 71* | . | . | .
O=[N+]([O-])c1cc(CN2CCN(c3cccc(C(F)(F)F)c3)CC2)c2cccnc2c1O | . | -24 | . | 0 | 1 | 69*
Cc1ccc(NC2=CC(=O)C(=O)c3ccccc32)c(C)c1 | 16 | . | 26 | 1 | -2 | 19
CN(C)c1ccc(N/C=C/C(=O)C(C)(C)C)cc1 | 27* | . | 12 | . | . | .
O=C(Nc1cccc(Cl)c1)Nc1nccs1 | 10 | . | . | . | . | .
COc1ccc(S(=O)(=O)N2CCC(O)(c3ccc(Cl)cc3)CC2)cc1OC | 23 | -24* | 6 | -3 | -1 | -1
C[C@@H]1CCCCO[C@@H](CN(C)Cc2ccc(C(=O)O)cc2)[C@@H](C)CN([C@@H](C)CO)C(=O)c2cc(NC(=O)Nc3cccc4ccccc34)ccc2O1 | 16 | 1 | -3 | 1 | -3 | 0
COc1cccc(CNc2ccc(S(=O)(=O)Nc3nccs3)cc2)c1O | . | . | -5 | . | . | .
Cc1ccc(-c2csc3nc[nH]c(=S)c23)cc1 | 28 | . | . | . | . | .
COc1ccc(-c2ccc3c(c2)O[C@H](CN(C)CC2CCOCC2)[C@H](C)CN([C@@H](C)CO)S3(=O)=O)cc1 | -5 | -3 | 3 | 0 | -1 | 1
